In article PMC5429141 (Nature structural & molecular biology, 2016):

Tests used:
[1] = target: wild-type EcTrmD (Escherichia coli, UniProt P0A873); type: biochemical, E. coli; conditions: single turnover, 37 °C
[2] = tested on: EcTrmD E116A; assay: Pre-steady-state methyl transfer kinetics, E116A mutant; type: biochemical, E. coli; conditions: E116A relative to wild-type enzyme
[3] = tested on: EcTrmD P89W; assay: Pre-steady-state methyl transfer kinetics, P89W mutant; type: biochemical, E. coli; conditions: P89W relative to wild-type enzyme
[4] = tested on: EcTrmD D177*A; assay: Pre-steady-state methyl transfer kinetics, D177*A mutant; type: biochemical, E. coli; conditions: D177*A relative to wild-type enzyme
[5] = tested on: EcTrmD G141A; assay: Pre-steady-state methyl transfer kinetics, G141A mutant; type: biochemical, E. coli; conditions: G141A relative to wild-type enzyme
[6] = tested on: EcTrmD Y115A; assay: Pre-steady-state methyl transfer kinetics, Y115A mutant; type: biochemical, E. coli; conditions: Y115A relative to wild-type enzyme
[7] = target: TrmD Y115A dimer (Escherichia coli, UniProt P0A873, Y115A); type: binding, E. coli; conditions: Y115 mutant; room temperature; pH 8.0
Sequence of TrmD Y115A dimer (P0A873 whole entry Y115A): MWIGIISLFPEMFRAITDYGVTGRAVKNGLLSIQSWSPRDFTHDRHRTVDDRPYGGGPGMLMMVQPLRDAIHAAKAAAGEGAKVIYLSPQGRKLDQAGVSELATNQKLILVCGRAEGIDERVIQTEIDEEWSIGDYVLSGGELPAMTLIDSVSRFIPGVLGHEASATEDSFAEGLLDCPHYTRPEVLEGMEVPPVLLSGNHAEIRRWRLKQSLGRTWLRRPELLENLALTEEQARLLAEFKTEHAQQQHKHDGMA

[8] = target: wild-type TrmD dimer (Escherichia coli, UniProt P0A873); assay: Fluorescence titration; type: binding, E. coli; conditions: wild-type enzyme; room temperature; pH 8.0
Sequence of wild-type TrmD dimer (P0A873 whole entry): as the sequence (P0A873 whole entry Y115A) above, with A115Y counted along it
In short: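 His-tagged enzyme expressed in E. coli SG13009 and purified by cobalt-affinity and MonoQ ion-exchange chromatography. Concentration was measured by Bradford against BSA and corrected for active dimer fraction. Increasing AdoMet was added to the dimer, and intrinsic Trp fluorescence quenching was followed with excitation at 295 nm and emission at 304–400 nm.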

[9] = tested on: EcTrmD G59A; assay: Pre-steady-state methyl transfer kinetics, G59A mutant; type: biochemical, E. coli; conditions: G59A relative to wild-type enzyme
[10] = tested on: EcTrmD Y115F; assay: Pre-steady-state methyl transfer kinetics, Y115F mutant; type: biochemical, E. coli; conditions: Y115F relative to wild-type enzyme
[11] = tested on: EcTrmD R154A; assay: Pre-steady-state methyl transfer kinetics, R154A mutant; type: biochemical, E. coli; conditions: R154A relative to wild-type enzyme
[12] = tested on: EcTrmD Y86A; assay: Pre-steady-state methyl transfer kinetics, Y86A mutant; type: biochemical, E. coli; conditions: Y86A relative to wild-type enzyme
[13] = tested on: EcTrmD P89A; assay: Pre-steady-state methyl transfer kinetics, P89A mutant; type: biochemical, E. coli; conditions: P89A relative to wild-type enzyme
[14] = tested on: EcTrmD S170*A; assay: Pre-steady-state methyl transfer kinetics, S170*A mutant; type: biochemical, E. coli; conditions: S170*A relative to wild-type enzyme
[15] = tested on: EcTrmD Y136A; assay: Pre-steady-state methyl transfer kinetics, Y136A mutant; type: biochemical, E. coli; conditions: Y136A relative to wild-type enzyme
[16] = tested on: EcTrmD H180*A; assay: Pre-steady-state methyl transfer kinetics, H180*A mutant; type: biochemical, E. coli; conditions: H180*A relative to wild-type enzyme
[17] = tested on: EcTrmD D169*A; assay: Pre-steady-state methyl transfer kinetics, D169*A mutant; type: biochemical, E. coli; conditions: D169*A relative to wild-type enzyme
[18] = tested on: EcTrmD G134A; assay: Pre-steady-state methyl transfer kinetics, G134A mutant; type: biochemical, E. coli; conditions: G134A relative to wild-type enzyme
[19] = tested on: EcTrmD G55A; assay: Pre-steady-state methyl transfer kinetics, G55A mutant; type: biochemical, E. coli; conditions: G55A relative to wild-type enzyme
[20] = tested on: EcTrmD Q90A; assay: Pre-steady-state methyl transfer kinetics, Q90A mutant; type: biochemical, E. coli; conditions: Q90A relative to wild-type enzyme

Sequence of wild-type EcTrmD (P0A873 whole entry): as the sequence (P0A873 whole entry Y115A) above, with A115Y counted along it

C[S+](CC[C@H](N)C(=O)[O-])C[C@H]1O[C@@H](n2cnc3c(N)ncnc32)[C@H](O)[C@@H]1O (some centres unmarked) [AdoMet, S-adenosyl methionine]
kchem from enzyme titration of AdoMet [1]: 0.113 ± 0.003 s⁻¹
fold-change in Kd (AdoMet), effect on AdoMet binding [2]: 6.0 fold
fold-change in Kd (AdoMet), effect on AdoMet binding [3]: 23 fold
fold-change in Kd (AdoMet), decrease in AdoMet binding [4]: 9.0 fold
fold-change in Kd (AdoMet), decrease in AdoMet binding [5]: 32.2 fold
fold-change in Kd (AdoMet), effect on AdoMet binding [6]: 6.3 fold
binding stoichiometry of AdoMet per dimer [7]: two molecules of AdoMet per dimer
binding stoichiometry of AdoMet per dimer [8]: two molecules of AdoMet per dimer
fold-change in Kd (AdoMet), effect on AdoMet binding [9]: 3.2 fold
fold-change in Kd (AdoMet), effect on AdoMet binding [10]: 8.0 fold
effect on AdoMet binding [11]: neither had an effect
fold-change in Kd (AdoMet), effect on AdoMet binding [12]: 2.8 fold
fold-change in Kd (AdoMet), effect on AdoMet binding [13]: 2.6 fold
fold-change in Kd (AdoMet), decrease in AdoMet binding [14]: 2.6 fold
fold-change in Kd (AdoMet), decrease in AdoMet binding [15]: 8.4 fold
fold-change in Kd (AdoMet), decrease in AdoMet binding [16]: 4.4 fold
effect on AdoMet binding [17]: neither had an effect
fold-change in Kd (AdoMet), decrease in AdoMet binding [18]: 19.0 fold
fold-change in Kd (AdoMet), effect on AdoMet binding [19]: 12.8 fold
fold-change in Kd (AdoMet), effect on AdoMet binding [20]: 1.2 fold
